From publication PMC6551323 (Acta biomaterialia, 2018)

Type: in vitro ADME, bovine
Conditions: healthy explants; 24 h absorption, 7-day desorption in 10x PBS
Procedure, shortened: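 After 24 h uptake of 30 µM 5-FAM-labelled peptide at 37 °C, bovine cartilage disks were desorbed in 1x or 10x PBS with protease inhibitors for up to 7 days. The bath was changed daily and desorbed peptide was read by plate reader. % retention is moles remaining in tissue after desorption divided by moles taken up at 24 h. Mean ± SD, n=6–8 explants, ≥4 animals.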

(ARRRAARA)4 [CPC +16]
% CPC desorbed in 10x PBS over 7 days: about 40%
